For experiment [1], the target named is T1, Histamine H3 receptor (Homo sapiens, UniProt Q9Y5N1). Description: Antagonist activity at human histamine H3 receptor expressed in SK-N-MC cells by CRE-mediated beta-galactosidase reporter gene assay administered 10 mins before (R)-alpha-methylhistamine challenge after 6 hrs. In kind it is functional, cell-based. The gist of the method: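 SK-N-MC cells stably carrying human H3 and a β-galactosidase reporter. Compound added to medium, forskolin 5 min later, then (R)-α-methylhistamine 10 min after compound; 6 h at 37 °C. Cells lysed in phosphate assay buffer (pH 8) with 0.5% Triton and 40 mM β-mercaptoethanol; β-galactosidase read at 570 nm. Means of 4–6 experiments.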
T1 sequence (Q9Y5N1 whole entry): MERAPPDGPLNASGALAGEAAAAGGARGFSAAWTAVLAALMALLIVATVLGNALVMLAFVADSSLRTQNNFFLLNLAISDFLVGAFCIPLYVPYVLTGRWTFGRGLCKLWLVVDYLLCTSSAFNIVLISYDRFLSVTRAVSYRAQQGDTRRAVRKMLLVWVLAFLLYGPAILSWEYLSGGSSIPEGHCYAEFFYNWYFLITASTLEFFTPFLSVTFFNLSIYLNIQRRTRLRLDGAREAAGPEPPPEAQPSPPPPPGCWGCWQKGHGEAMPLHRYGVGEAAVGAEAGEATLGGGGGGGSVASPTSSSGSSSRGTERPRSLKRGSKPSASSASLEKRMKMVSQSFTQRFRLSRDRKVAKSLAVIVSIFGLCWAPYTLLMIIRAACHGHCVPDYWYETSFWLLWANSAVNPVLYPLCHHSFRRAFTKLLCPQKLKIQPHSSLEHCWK

For experiment [2], the target named is T1, Histamine H3 receptor. The experiment can be described thus: Displacement of [3H]RAMHA from human histamine H3 receptor expressed in SK-N-MC cells. Type of experiment: cell-based. Summed up:
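SK-N-MC membranes bearing human H3 incubated 60 min at room temperature with 0.5 nM [3H]-(R)-α-methylhistamine and competitor (0.01 nM to 10 µM). Rapid filtration, two washes in ice-cold 50 mM Tris–HCl/5 mM EDTA. Nonspecific binding with 10 µM histamine. pKi via Cheng–Prusoff; means of 4–6 experiments.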
A general note: Displacement assays read how much labelled ligand stays bound in the presence of the test substance.

For experiment [3], the target named is Histamine H3 receptor (Rattus norvegicus, UniProt Q9QYN8). Description: Displacement of [3H]RAMHA from histamine H3 receptor in Wistar rat brain membrane. In kind it is cell membranes. Summed up: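 Membranes from male Wistar rat brain (150–200 g) incubated 45 min with 0.5 nM [3H]RAMHA and compound (0.03 nM to 10 µM) in 50 mM Tris–HCl pH 7.4, 50 mM NaCl, 0.5 mM EDTA. Vacuum filtration, two ice-cold buffer rinses. Nonspecific binding set with 10 µM thioperamide. pKi by Cheng–Prusoff.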
Sequence of Histamine H3 receptor (Rattus norvegicus, UniProt Q9QYN8) (Q9QYN8 whole entry): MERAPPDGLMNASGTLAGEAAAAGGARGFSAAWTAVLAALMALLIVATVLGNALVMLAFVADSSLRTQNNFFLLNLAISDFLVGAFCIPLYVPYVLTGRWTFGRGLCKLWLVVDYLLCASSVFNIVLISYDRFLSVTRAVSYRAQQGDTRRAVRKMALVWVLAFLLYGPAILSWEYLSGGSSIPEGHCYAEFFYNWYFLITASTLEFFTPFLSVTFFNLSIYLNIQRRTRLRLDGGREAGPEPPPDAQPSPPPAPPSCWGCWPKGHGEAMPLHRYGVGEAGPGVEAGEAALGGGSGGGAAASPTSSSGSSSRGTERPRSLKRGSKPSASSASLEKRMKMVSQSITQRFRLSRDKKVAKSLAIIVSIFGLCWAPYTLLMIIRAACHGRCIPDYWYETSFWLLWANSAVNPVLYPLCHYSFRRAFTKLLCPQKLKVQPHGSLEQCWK

In experiment [4] the test system is SK-N-MC. The experiment can be described thus: Cytotoxicity against human SK-N-MC cells at 1 uM after 6 hrs by MTT test. In kind it is functional, cell-based. The gist of the method:
(§1)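 MTT viability test: SK-N-MC cells held 6 h with compound (1–10 µM) or vehicle. MTT (5 mg/ml stock) added for 3 h, cells washed in PBS, formazan dissolved in 0.1 N HCl in isopropanol, absorbance read at 570 nm. Viability given relative to control.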

In experiment [5] the test system is SK-N-MC. The experiment can be described thus: Cytotoxicity against human SK-N-MC cells at 10 uM after 6 hrs by MTT test. In kind it is functional, cell-based. The gist of the method: as §1
A general note: Tetrazolium assays rely on reduction of a dye to a coloured formazan, in cell work by metabolically active cells.

Experiment [6] concerns the target T2, Acetylcholinesterase (Rattus norvegicus) (UniProt P37136).
T2 sequence (whole entry): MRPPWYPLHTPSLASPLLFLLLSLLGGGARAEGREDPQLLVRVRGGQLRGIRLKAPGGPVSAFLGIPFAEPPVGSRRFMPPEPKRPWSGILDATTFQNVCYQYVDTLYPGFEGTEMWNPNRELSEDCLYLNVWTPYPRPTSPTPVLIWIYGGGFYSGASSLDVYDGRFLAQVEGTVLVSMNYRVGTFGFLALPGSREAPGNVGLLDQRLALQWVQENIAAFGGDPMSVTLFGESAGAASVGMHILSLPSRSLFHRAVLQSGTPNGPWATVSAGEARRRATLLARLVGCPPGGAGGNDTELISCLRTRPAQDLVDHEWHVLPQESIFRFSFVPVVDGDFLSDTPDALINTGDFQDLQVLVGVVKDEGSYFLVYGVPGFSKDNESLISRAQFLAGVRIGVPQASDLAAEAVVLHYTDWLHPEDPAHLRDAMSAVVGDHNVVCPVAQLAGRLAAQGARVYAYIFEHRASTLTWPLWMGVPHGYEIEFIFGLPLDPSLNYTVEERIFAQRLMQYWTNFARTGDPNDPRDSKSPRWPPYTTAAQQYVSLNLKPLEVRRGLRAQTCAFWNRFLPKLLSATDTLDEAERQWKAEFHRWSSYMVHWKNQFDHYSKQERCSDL
Description: Inhibition of acetylcholinesterase in Wistar rat brain homogenate at upto 10 uM by Ellman's method. Type of experiment: tissue-based.

Experiment [7] has as its target Histamine H2 receptor (Cavia porcellus) (UniProt P47747). Description: Antagonist activity at histamine H2 receptor in guinea pig atrium assessed as changes in rate of spontaneous beat at upto 3 uM. In kind it is functional, tissue-based. The settings on record: Cardiac atrium. Summed up: (§2)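 Guinea-pig atria (H2) in Ringer–Locke at 31 °C (mM: NaCl 154.0, KCl 5.6, CaCl2 1.08, NaHCO3 5.95, glucose 11.1), gassed 95% O2–5% CO2. Spontaneous beating rate recorded by cardiotachograph. Cumulative dimaprit curves (0.1–100 µM) run without and with compound up to 10 µM. Affinity given as pKB by Furchgott, or as pD2′ by Van Rossum if non-surmountable.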

In experiment [8] the target is Histamine H1 receptor (Cavia porcellus) (UniProt P31389). Description: Antagonist activity at histamine H1 receptor in guinea pig terminal ileum at upto 10 uM. Type of experiment: functional, tissue-based. The gist of the method:
(§3)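 Guinea-pig (250–350 g) terminal ileum (H1) suspended isometrically in Krebs–Henseleit at 37 °C, aerated 95% O2–5% CO2. Cumulative histamine curves (1 nM to 1 µM) run without and with compound up to 10 µM. pKB (apparent pA2) from Furchgott's equation; pD2′ from Van Rossum's equation when antagonism was non-surmountable.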

The target of experiment [9] is Histamine H3 receptor (Cavia porcellus) (UniProt Q9JI35). Description: Antagonist activity at histamine H3 receptor in electrically-stimulated guinea pig ileum assessed as inhibition of (R)-alpha-methylhistamine-induced twitch contraction in presence of 1 uM mepyramine. Type of experiment: functional, tissue-based. Summed up: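 Guinea-pig ileum, electrically stimulated (0.1 Hz, 1 ms, submaximal voltage). Twitch inhibition by cumulative (R)-α-methylhistamine (1 nM to 1 µM) with 1 µM mepyramine present. Compounds tested at 1 nM to 30 µM. Potency as pKB from Furchgott's equation, or as pD2′ (Van Rossum) for non-surmountable antagonism.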
Sequence of Histamine H3 receptor (Cavia porcellus) (Q9JI35 whole entry): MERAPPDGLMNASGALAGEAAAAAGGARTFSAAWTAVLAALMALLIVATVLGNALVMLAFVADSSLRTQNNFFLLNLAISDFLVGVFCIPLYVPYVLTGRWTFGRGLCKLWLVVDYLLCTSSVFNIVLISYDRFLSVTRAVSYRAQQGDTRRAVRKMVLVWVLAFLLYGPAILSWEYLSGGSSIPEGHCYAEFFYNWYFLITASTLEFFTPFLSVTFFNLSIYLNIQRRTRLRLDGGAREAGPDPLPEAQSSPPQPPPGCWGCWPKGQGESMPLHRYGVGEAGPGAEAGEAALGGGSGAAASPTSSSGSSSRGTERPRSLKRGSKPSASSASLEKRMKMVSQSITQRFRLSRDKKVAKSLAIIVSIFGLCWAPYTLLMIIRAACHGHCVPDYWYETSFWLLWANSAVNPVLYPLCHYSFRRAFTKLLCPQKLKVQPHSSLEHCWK

Experiment [10] concerns the target Histamine H4 receptor (Homo sapiens, UniProt Q9H3N8). Description: Displacement of [3H]histamine from human histamine H4 receptor expressed in SK-N-MC cells at upto 10 uM.
Experiment [11] deals with T2, Acetylcholinesterase (Rattus norvegicus). Description: Inhibition of acetylcholinesterase in Wistar rat brain homogenate at upto 1 to 100 uM by Ellman's method. Type of experiment: tissue-based. Summed up:
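Male Wistar rat (150–200 g) brain homogenate in 0.1 M phosphate buffer (pH 8.0) with DTNB (5 mM) and compound at 1–100 µM. Reaction started at 37 °C by adding acetylthiocholine (75 mM solution) and stopped after 15 min with 4% formalin. 5-Thio-2-nitrobenzoate absorbance at 412 nm. Percent inhibition versus control; reported as pIC50.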
In general terms: DTNB colorimetry detects thiols as they appear.

In experiment [12] the target is T3, Acetylcholinesterase (Rattus norvegicus, UniProt P37136).
T3 sequence (P37136 whole entry): T2 sequence (whole entry)
Description: Inhibition of acetylcholinesterase in Wistar rat brain homogenate by Ellman's method. In kind it is tissue-based.

Experiment [13] concerns the target Histamine H2 receptor (Cavia porcellus) (UniProt P47747). Description: Antagonist activity at histamine H2 receptor in guinea pig atrium assessed as changes in rate of spontaneous beat at upto 0.1 uM. In kind it is functional, tissue-based. The settings on record: Cardiac atrium. Summed up: as §2
Experiment [14] deals with Histamine H1 receptor (Cavia porcellus) (UniProt P31389). Description: Antagonist activity at histamine H1 receptor in guinea pig terminal ileum. In kind it is functional, tissue-based. Summed up: as §3
Sequence of Histamine H1 receptor (Cavia porcellus) (P31389 whole entry): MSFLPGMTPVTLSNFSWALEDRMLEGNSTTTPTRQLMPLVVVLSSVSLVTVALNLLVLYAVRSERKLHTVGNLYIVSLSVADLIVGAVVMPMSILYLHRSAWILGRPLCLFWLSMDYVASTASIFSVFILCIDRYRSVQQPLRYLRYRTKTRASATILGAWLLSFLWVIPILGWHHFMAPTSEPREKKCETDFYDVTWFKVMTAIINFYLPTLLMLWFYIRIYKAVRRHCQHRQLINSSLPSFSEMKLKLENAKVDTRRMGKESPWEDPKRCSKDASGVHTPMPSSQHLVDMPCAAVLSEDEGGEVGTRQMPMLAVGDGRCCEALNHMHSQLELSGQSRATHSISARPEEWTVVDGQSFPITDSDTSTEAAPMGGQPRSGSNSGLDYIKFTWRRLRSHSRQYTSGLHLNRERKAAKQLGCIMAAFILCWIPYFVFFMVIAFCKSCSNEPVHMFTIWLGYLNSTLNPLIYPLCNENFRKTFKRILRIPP
For experiment [15], the target named is Histamine H2 receptor (Cavia porcellus) (UniProt P47747). The experiment can be described thus: (§4) Antagonist activity at histamine H2 receptor in guinea pig atrium assessed as changes in rate of spontaneous beat. Type of experiment: functional, tissue-based. To be noted: Cardiac atrium. The gist of the method:
as §2

The target in experiment [16] is Histamine H2 receptor (Cavia porcellus, UniProt P47747). Described as §4. Type of experiment: functional, tissue-based, Cardiac atrium. The gist of the method: as §2
Sequence of Histamine H2 receptor (P47747 whole entry): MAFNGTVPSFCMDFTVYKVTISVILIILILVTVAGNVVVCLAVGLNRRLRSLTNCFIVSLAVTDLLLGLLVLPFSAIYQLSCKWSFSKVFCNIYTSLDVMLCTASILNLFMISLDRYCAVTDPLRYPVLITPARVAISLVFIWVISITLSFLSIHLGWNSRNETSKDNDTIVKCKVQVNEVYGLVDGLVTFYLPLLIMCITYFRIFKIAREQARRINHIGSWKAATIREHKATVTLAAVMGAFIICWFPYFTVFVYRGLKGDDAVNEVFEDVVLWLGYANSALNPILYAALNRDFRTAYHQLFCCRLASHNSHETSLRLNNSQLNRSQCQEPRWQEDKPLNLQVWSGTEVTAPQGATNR

Usually pKb stands for the negative decadic logarithm of the Kb, by convention in mol/L. The term Ki denotes the equilibrium dissociation constant of an inhibitor or competing ligand from its target. Read a low Ki as tighter binding. What is called inhibition is the relative decrease from the control value, in per cent. One may read the IC50 as the concentration that gives 50% inhibition. Low values mean greater potency in that assay, high ones weaker potency in that assay. Usually EC50 stands for the concentration needed to bring the measured effect to its halfway point.

Molecules are shown by their SMILES. Calls of active or inactive are those of the source. No cut-off for these calls is given here.

Sequence of Histamine H2 receptor (Cavia porcellus) (P47747 whole entry): as above
Sequence of Histamine H4 receptor (Q9H3N8 whole entry): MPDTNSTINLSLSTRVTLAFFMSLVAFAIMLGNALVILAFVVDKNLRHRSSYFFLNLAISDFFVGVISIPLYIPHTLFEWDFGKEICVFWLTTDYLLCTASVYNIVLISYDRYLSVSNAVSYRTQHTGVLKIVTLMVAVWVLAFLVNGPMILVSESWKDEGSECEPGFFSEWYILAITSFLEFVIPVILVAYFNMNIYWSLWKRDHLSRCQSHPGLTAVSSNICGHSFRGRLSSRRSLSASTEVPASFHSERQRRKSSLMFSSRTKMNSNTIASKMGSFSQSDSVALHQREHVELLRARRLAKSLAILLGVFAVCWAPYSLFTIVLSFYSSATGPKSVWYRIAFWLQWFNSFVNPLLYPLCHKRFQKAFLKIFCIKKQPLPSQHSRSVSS

As to `CN(C)Cc1ccc(-c2ccc(CN3CCCCC3)cc2)cc1`, the pKb in [1] is 8.92; in experiment [9] it was 9.05. Moreover, the inhibition constant Ki was 2.19 nM in experiment [2] and 1.32 nM in experiment [3]. In addition, the Activity result in experiment [4] and in experiment [5] was “Not toxic” each time. Moreover, the outcome in experiment [6], in [7], in [8] and in experiment [10] was inactive.
Consider `CN(Cc1ccccc1)Cc1ccc(-c2ccc(CN3CCCCC3)cc2)cc1`, for which the negative-log Kb (pKb) stood at 7.98 in experiment [1] and 7.34 in experiment [9]. For the same molecule, the Ki was 6.76 nM in experiment [2] and 14.1 nM in [3]. The Activity entry in experiment [4] and in experiment [5] was “Not toxic” throughout. For the same molecule, the inhibition in experiment [11] stood at 79%. Moreover, the concentration for half-maximal inhibition (IC50) in [12] is 3160 nM. Moreover, the result in experiment [13] and in [10] was inactive. The molecule further displayed a pD2 in [14] of 4.75.
With `c1cc(-c2ccc(CCN3CCCCC3)cc2)ccc1CCN1CCCCC1`, the pKb stood at 8.5 in experiment [1], 6.38 in experiment [15], 5.32 in [14] and 8.43 in experiment [9]. Further, the Activity result in [4] and in [5] was “Not toxic” throughout. Further, the outcome in experiment [6] and in experiment [10] was inactive.
Regarding `CC1CCN(CCc2ccc(-c3ccc(CCN4CCC(C)CC4)cc3)cc2)CC1`, the results for the negative logarithm of the Kb (pKb) in experiment [1], in experiment [14] and in [9] were 8.17, 5.85 and 7.43, respectively. The values for the inhibition constant (Ki) in [2] and in experiment [3] were 16.6 nM and 55 nM, respectively. Also, the Activity entry in [4] and in experiment [5] was “Not toxic” in each case. For the same molecule, the result in experiment [6], in [13] and in experiment [10] was inactive.
With `CCCN(CCC)Cc1ccc(-c2ccc(CN(CCC)CCC)cc2)cc1`, the negative-log Kb (pKb) worked out at 7.8 in [1], 5.54 in experiment [14] and 8.78 in experiment [9]. Also, the inhibition constant (Ki) in experiment [2] was 9.33 nM; in [3], 3.16 nM. Besides, the Activity result in experiment [4] and in experiment [5] was “Not toxic” each time. Further, the concentration for a half-maximal effect (EC50) in [16] is 3390 nM.

Values taken from ChEMBL document CHEMBL1151697, “Synthesis and structure-activity relationships for biphenyl H3 receptor antagonists with moderate anti-cholinesterase activity” (Bioorg Med Chem, 2008).
